The values below come from ChEMBL document CHEMBL4513216, “Probing the Open Global Health Chemical Diversity Library for Multistage-Active Starting Points for Next-Generation Antimalarials” (ACS Infect Dis, 2020).

The data set is described as follows: Toxicity liver stage against HepG2, at 10uM. The format is cell-based. Also on record: test concentration 10 uM, cell line HepG2-A16-CD81EGFP. Particulars: human, HepG2-A16-CD81EGFP cells; read-out: INHIBITION
The method in brief:
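Uninfected HepG2-A16-CD81EGFP cells, 3 × 10^3 per well, 1536-well, plated on prespotted compound at 10 μM final, parasite-free screening media added to match infected plates; puromycin 10 μM positive, DMSO 0.5% negative; run in parallel with 48 h PbLuc assay at 37 °C, 5% CO2; viability by CellTiter-Glo luminescence, normalized to controls.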
Take `COc1ccc(CN2CCOC[C@H](OCCC(C)C)C2)cc1`: the cytotoxicity at 10 µM was -4.04%.

Take `CC(C)(C)CN[C@@H]1CO[C@H](CNC(=O)c2cccs2)[C@H]1O`: the cytotoxicity at 10 µM is -4.23%.

With `COCCCNC(=O)N1CCN(C(=O)c2nsc3ccccc23)CC1`, the cytotoxicity at 10 µM was 12%.

As to `O=S(=O)(c1cccnc1)N1CCN(CC(O)c2cccs2)CC1` (configuration not stated), the cytotoxicity at 10 µM was -4.21%.

For `O=C(C1CCC2(CCN(c3ncccn3)CC2)CO1)N1CCCC1` (configuration not stated), the cytotoxicity at 10 µM came to 5.59%.

As for `COC[C@@H]1CC[C@H]2[C@H](CCN2S(=O)(=O)Cc2ccccc2)O1`, the cytotoxicity at 10 µM turned out to be 7.43%.

For `N#Cc1ccc(OC[C@]23COC[C@H]2CN(c2ncccn2)C3)nc1`, the cytotoxicity at 10 µM was -1.84%.

Regarding `CC(C)NC(=O)N1CCC2(COCc3cnc(-c4ccccc4)nc32)C1` (configuration not stated), the cytotoxicity at 10 µM is -0.311%.

Turning to `O=C(c1cnc2ccc(F)cc2c1NCc1ccco1)N1CCCCC1`, the cytotoxicity at 10 µM came to 9.34%.

`COc1ccc(-n2nc(C(C)=O)c(C(C)=O)c2C)cc1Cl`: the cytotoxicity at 10 µM was -0.145%.

For the compound `Cc1cs/c(=N\C(=O)Cn2nc(N3CCOCC3)ccc2=O)[nH]1`, the cytotoxicity at 10 µM was -5.07%.

Consider `O=C(Cn1cc(I)cn1)N1CCCCCC1`, for which the cytotoxicity at 10 µM was 8.9%.

Regarding `Cc1ccc(-c2cc(N)c(=O)n(C(C)C(N)=O)n2)o1` (configuration not stated), the cytotoxicity at 10 µM was -1.89%.

With `Cn1cc(CN2CCC(c3cc(COc4ccc(Cl)cc4)[nH]n3)C2)cn1` (configuration not stated), the cytotoxicity at 10 µM turned out to be 0.0085%.

For the compound `CCN(CC)CCCNCc1cc2cc(C)ccc2[nH]c1=O`, the cytotoxicity at 10 µM was -1.55%.

Consider `Cc1noc(C)c1CCC(=O)NCC1(O)CCN(c2ccccn2)C1` (configuration not stated), for which the cytotoxicity at 10 µM turned out to be 2.12%.

On to `CC(=O)N1CCOC(c2cncc(CCC(=O)N(C)C)n2)C1` (configuration not stated), for which the cytotoxicity at 10 µM is -0.197%.

With `CNC(=O)c1cnn2c(C3CCCN3C)ccnc12` (configuration not stated), the cytotoxicity at 10 µM amounted to 3.74%.

On to `Cc1nc(C(=O)NCc2ccccn2)cc(C2CCCN2)n1` (configuration not stated), for which the cytotoxicity at 10 µM is 6.83%.

As to `Cc1nc2ccc(C(=O)N3CCC(COc4ccccn4)CC3)cc2[nH]1`, the cytotoxicity at 10 µM is -8.09%.

As for `Cc1cc(O)nc(C2CN(CCC(F)(F)F)CCO2)n1` (configuration not stated), the cytotoxicity at 10 µM is -27.4%.

As for `CCNC(=O)C1(CC2CC(c3ccccc3OC)=NO2)CCOCC1` (configuration not stated), the cytotoxicity at 10 µM was -26.8%.

In the case of `Cc1ccc2c(c1)C(=O)NCC1(CCN(Cc3ccccc3)CC1)O2`, the cytotoxicity at 10 µM was -26.9%.

In the case of `O=S(=O)(Nc1ccc(N2CCOCC2)cc1)c1cccc(F)c1`, the cytotoxicity at 10 µM came to 12%.

For `Cn1cc(C(=O)N2CCN(c3ccc(F)cc3)CC2)ccc1=O`, the cytotoxicity at 10 µM worked out at 1.37%.

As to `CN(c1cccnc1N1CCCC1)S(=O)(=O)c1cccnc1`, the cytotoxicity at 10 µM came to 0.981%.

On to `Cc1cnn(-c2ccc(S(=O)(=O)N(C)CC(C)(CO)CO)cc2F)c1`, for which the cytotoxicity at 10 µM was determined as 12.5%.

Take `O=C(NCC(F)(F)F)c1ccncc1`: the cytotoxicity at 10 µM is -19%.

As for `CC(C#N)CN(C)C(=O)CCNC(=O)OCC(F)(F)F` (configuration not stated), the cytotoxicity at 10 µM worked out at 3.89%.

As for `CCOCC(=O)N1CCC(C(O)c2ccc(F)cc2)CC1` (configuration not stated), the cytotoxicity at 10 µM is -3.83%.

`Cc1[nH]nc2ncc(C(=O)N3CCN(CC(C)(C)O)CC3)cc12`: the cytotoxicity at 10 µM was -0.0414%.

Regarding `O=C(CN1CCCS1(=O)=O)Nc1ccc(OC2CCCC2)c(Cl)c1`, the cytotoxicity at 10 µM is -8.87%.

Regarding `CCc1ccc(C(=O)N2CCCN(Cc3csc(CC)n3)CC2)o1`, the cytotoxicity at 10 µM is -1.86%.

Regarding `Cc1ccc(N(CC(=O)N2CCCCC2)C(=O)C2CCCO2)cc1` (configuration not stated), the cytotoxicity at 10 µM came out at 13.9%.

Regarding `Cc1cc(Br)ccc1NCC(=O)Nc1cc(C(C)(C)C)no1`, the cytotoxicity at 10 µM worked out at 5.09%.

Take `O=C(Nc1cnc(C2CC2)nc1)N1CCC(CN2CCCC2)C1` (configuration not stated): the cytotoxicity at 10 µM was 18.8%.

Turning to `CSc1cc2c(cc1NC(=O)NCc1ccco1)OCCO2`, the cytotoxicity at 10 µM is -5.08%.

As to `Cc1cc2n(n1)CC(CNC1CCN(C(=O)c3ccco3)CC1)CN2` (configuration not stated), the cytotoxicity at 10 µM was 4%.

Consider `Cc1ccc(-n2nnc(CC(=O)N3CCN(C(C)C)CC3)c2C)cc1`, for which the cytotoxicity at 10 µM was -3.36%.

With `CCc1nccn1C1CCCN(C(=O)c2cnc[nH]2)C1` (configuration not stated), the cytotoxicity at 10 µM is 2.52%.

As for `O=C1CC(Cc2ccc(NC(=O)c3cccc(F)c3)cc2)C(=O)N1` (configuration not stated), the cytotoxicity at 10 µM was -1.39%.

`CC(CO)N1CCN(C(=O)OC(C)(C)C)CC1` (configuration not stated): the cytotoxicity at 10 µM was -7.85%.

In the case of `CC(C)=CCS(=O)(=O)Cc1noc(CC(C)C)n1`, the cytotoxicity at 10 µM was -4.59%.

On to `Cn1cc(NC(=O)Cc2cccs2)c(=O)n(C)c1=O`, for which the cytotoxicity at 10 µM was determined as 0.393%.

Consider `Cn1cc(S(=O)(=O)NC(=O)C2(c3cccc(Cl)c3)CC2)cn1`, for which the cytotoxicity at 10 µM is -10%.

With `CC(C)c1nc2n(n1)CC(NCC(=O)N(C)Cc1cccs1)CC2` (configuration not stated), the cytotoxicity at 10 µM is -10.2%.

Turning to `c1cncc(CN2CCC(NCCc3ccc4c(c3)CCO4)CC2)c1`, the cytotoxicity at 10 µM was determined as 5.41%.

In the case of `CCc1cnccc1C(=O)NC1CCN(C(=O)OC)CC1`, the cytotoxicity at 10 µM came to 9.09%.

For the compound `CC(C)NC(=O)N(C)C1CCN(c2ccccc2Cl)C1=O` (configuration not stated), the cytotoxicity at 10 µM was -4.56%.

`Cc1noc(C)c1CN(C)C(=O)CCn1c(=O)n(C)c2ccccc21`: the cytotoxicity at 10 µM was -6.67%.

In the case of `N#Cc1cc(S(N)(=O)=O)ccc1NC1CCc2ccc(F)cc21` (configuration not stated), the cytotoxicity at 10 µM came to 8.08%.

For `Cc1cc(C#N)ccc1S(=O)(=O)N1CCN(C)Cc2ccccc21`, the cytotoxicity at 10 µM was determined as 5.34%.

Regarding `CC(=O)NCCNC(=O)c1cnc(-c2ccccc2)nc1`, the cytotoxicity at 10 µM came to 6.56%.

For `CN(C)CCn1c2c(ccc1=O)CCN(Cc1ccncc1)CC2`, the cytotoxicity at 10 µM was found to be 3.97%.

For the compound `COCCCNC(=O)c1ccn(-c2ccc3ccccn23)n1`, the cytotoxicity at 10 µM was -0.987%.

As to `COc1ccccc1OC1CN(C(=O)Cc2c(C)nc3ccccn23)C1`, the cytotoxicity at 10 µM was -2.27%.

With `CN(C)C(C(=O)N1CCC(CCO)CC1)c1ccccc1F` (configuration not stated), the cytotoxicity at 10 µM was found to be 5.88%.

For the compound `O=C(C1CC(=O)N(C2CC2)C1)N1CCC(Oc2ccccc2Cl)CC1` (configuration not stated), the cytotoxicity at 10 µM was -7.54%.

On to `COCc1cc(CNC(=O)c2c(O)cccc2O)n[nH]1`, for which the cytotoxicity at 10 µM was -6.93%.

As to `C[C@@H]1CN(Cc2cn(C)nc2-c2ccccc2F)C[C@H](C)O1`, the cytotoxicity at 10 µM is -1.43%.

For the compound `Cc1cccc(C2CCCN(C(=O)C3CCN(CC(N)=O)CC3)C2)c1` (configuration not stated), the cytotoxicity at 10 µM is -7.18%.

Regarding `COC(=O)[C@H]1C[C@@H](O)CCN1S(=O)(=O)c1c(C)cc(OC)c(C)c1C`, the cytotoxicity at 10 µM was -16.2%.

Regarding `Cc1nccn1CCC1CCCCN1Cc1cccc(CCN)c1` (configuration not stated), the cytotoxicity at 10 µM worked out at 0.106%.

Take `O=C(c1ccccc1)N1CCCC(Nc2ccc(F)cc2)C1` (configuration not stated): the cytotoxicity at 10 µM is -3.09%.

Turning to `CC(NC(=O)Nc1ccccc1CN1CCOCC1)c1nnc(N)s1` (configuration not stated), the cytotoxicity at 10 µM amounted to 4.84%.

For `O=C(NCC(F)(F)F)C(c1cccnc1)N1CCOCC1` (configuration not stated), the cytotoxicity at 10 µM stood at 1.51%.

With `CN(C)c1nc(-c2ccncc2)nc2c1CCN(C(=O)[C@H](N)CO)C2`, the cytotoxicity at 10 µM turned out to be 8.01%.

For `Cc1cc(N2CCN(C(=O)CCc3scnc3C)CC2)nc(N)n1`, the cytotoxicity at 10 µM is -49.2%.

On to `Cc1ccc(-c2nc3c([nH]2)CCNC3C(=O)O)c2cccnc12` (configuration not stated), for which the cytotoxicity at 10 µM came out at 5%.

`Cc1cc(NCCNS(C)(=O)=O)nc2cc3c(cc12)CCC3`: the cytotoxicity at 10 µM is 2.9%.

For the compound `Cc1oc(-c2cc(F)cc(F)c2)nc1CN1C[C@@H](C)NC[C@@H]1C`, the cytotoxicity at 10 µM was -1.66%.

Take `CCNC(=O)[C@@H]1C[C@H](N)CN1C(=O)CCc1ccccc1Cl`: the cytotoxicity at 10 µM amounted to 4.79%.

`Cc1ccc2[nH]c(=O)cc(C(=O)NCCCn3nccc3C3CC3)c2c1`: the cytotoxicity at 10 µM is -4.35%.

As to `COCCN(Cc1nccs1)C(=O)c1c(C)cc(C)[nH]c1=O`, the cytotoxicity at 10 µM came out at 0.0773%.

For `CCc1cnc(CN(C(C)=O)C2CCN(Cc3nccn3C)C2)o1` (configuration not stated), the cytotoxicity at 10 µM is -8.13%.

In the case of `CCc1nc(CN2CCOC(Cn3cncn3)C2)no1` (configuration not stated), the cytotoxicity at 10 µM was -5.71%.

For `CCN(CC)C(=O)Cn1ccc2cc(NC(=O)COC)ccc21`, the cytotoxicity at 10 µM is -7.89%.

Turning to `CCc1noc(CN2CCN(C(=O)N(CC)CC)CC2)n1`, the cytotoxicity at 10 µM was -1.67%.

As to `CCOc1ccnc(N2CCCN(C(=O)c3cc[nH]c3C)CC2)n1`, the cytotoxicity at 10 µM was 0.893%.

Turning to `CCc1n[nH]c(C2CN(C(=O)c3cc4c(s3)CCC4)CCO2)n1` (configuration not stated), the cytotoxicity at 10 µM was -4.98%.

Take `CCN1CCN(c2ccc(CNC(=O)Cc3c(C)noc3C)cn2)CC1`: the cytotoxicity at 10 µM is -12.2%.

Turning to `Cc1cc(NC(=O)CN2CCCC2c2noc(C(C)C)n2)on1` (configuration not stated), the cytotoxicity at 10 µM was -6.31%.

For `COCCN1CCN(CCCS(=O)(=O)c2ccccc2)CC1C` (configuration not stated), the cytotoxicity at 10 µM is -9.31%.

As to `Cc1ccc(NC(=O)C2CSCN2C(=O)c2cc[nH]n2)c(C)c1` (configuration not stated), the cytotoxicity at 10 µM was -6.1%.

For the compound `CC(Cn1cccn1)NC(=O)NCCc1ccc(Cl)s1` (configuration not stated), the cytotoxicity at 10 µM is -3.56%.

With `Cn1ncc(C(=O)N2CCCC(n3cccn3)C2)c1C1CC1` (configuration not stated), the cytotoxicity at 10 µM was determined as 4.98%.

Regarding `Cc1cnn(CC2CCCCN2C(=O)Cc2csc(C)n2)c1` (configuration not stated), the cytotoxicity at 10 µM is 2.26%.

Consider `O=C1NCCCCC1NCc1csc(-c2ccc(F)cc2)n1` (configuration not stated), for which the cytotoxicity at 10 µM is -13.5%.

As to `c1ccc(N2CCC3(COCCN(Cc4cccs4)C3)C2)nc1` (configuration not stated), the cytotoxicity at 10 µM is 1.85%.

Regarding `O=C(c1ccncc1)N1CCCC2(COCCN(c3ccccc3)C2)C1` (configuration not stated), the cytotoxicity at 10 µM amounted to 2.31%.

As for `COCCC(=O)N1CCN(CC2CC2)c2nc(C)ccc2C1`, the cytotoxicity at 10 µM was 9.88%.

For the compound `CN1CCOCC12CCN(c1nncs1)CC2`, the cytotoxicity at 10 µM turned out to be 8.16%.

For the compound `Cc1noc([C@]23COC[C@H]2CN(C(C)C)C3)n1`, the cytotoxicity at 10 µM was 1.44%.

As to `CCN1CCC2(CCC(=O)N2Cc2cccc(C)n2)CC1`, the cytotoxicity at 10 µM came to 5.08%.

`CC(C)CN1CCC2(CCN(CC3CC3)CC2)C1=O`: the cytotoxicity at 10 µM worked out at 7.37%.

In the case of `c1cncc(C[C@H]2[C@H](N3CCOCC3)CCN2Cc2cccs2)c1`, the cytotoxicity at 10 µM is 8.34%.

Consider `CN(C)S(=O)(=O)N1C[C@H]2CC[C@@H](C1)N(Cc1cccc(C#N)c1)C2`, for which the cytotoxicity at 10 µM was found to be 3.62%.
